Experimental findings from ChEMBL document CHEMBL4613263, “Optimization of Tetrahydroindazoles as Inhibitors of Human Dihydroorotate Dehydrogenase and Evaluation of Their Activity and In Vitro Metabolic Stability” (J Med Chem, 2020) are described below.

In assay [1] the target is T1, Dihydroorotate dehydrogenase (quinone), mitochondrial (Homo sapiens, UniProt Q02127). As to the kind of experiment: Inhibition of recombinant human DHODH using dihydroorotic acid as substrate measured for 68 mins by DCIP based colorimetric assay.
Assay [2] has as its target T1, Dihydroorotate dehydrogenase (quinone), mitochondrial. As to the kind of experiment: Inhibition of DHODH in human ARN8 cells assessed as activation of p53-dependent transcription at 0.05 to 10 uM incubated for 16 hrs by CPRG assay. The assay is classed as cell-based. The essentials: (§1)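 ARN8 cells carrying the RGCΔFos-LacZ p53 reporter seeded at 2×10^4 per well and left 24 h, then treated 16 h (0.1% DMSO final, ±100 µM uridine). Cells washed, lysed and frozen at −20 °C for at least 2 h. β-galactosidase measured with CPRG substrate at pH 7.5, read at 590 nm after 24 h. Result is fold change vs DMSO; mean ± SD of three technical replicates.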

The target is the same in assay [3]. As to the kind of experiment: Inhibition of DHODH in human ARN8 cells assessed as activation of p53-dependent transcription at 0.05 to 10 uM incubated for 16 hrs in presence of 100 uM […], uridine by CPRG assay. The assay is classed as cell-based. The gist of the method:
as §1

The species entered for assay [4] is Homo sapiens. As to the kind of experiment: Antiproliferative activity against human ARN8 cells assessed as reduction in cell viability at 0.005 to 10 uM incubated for 72 hrs in presence of 100 uM […], uridine by SRB assay. It is filed as functional, cell-based.
Assay [5] addresses T1, Dihydroorotate dehydrogenase (quinone), mitochondrial. Put plainly: Inhibition of DHODH in human ARN8 cells assessed as increase in p53 level at 20 nM incubated for 24 hrs in presence of 100 uM […], uridine by Western blot analysis. It is filed as cell-based. The essentials:
(§2)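 ARN8 cells seeded at 15×10^4 per well and left 24 h. Treated 24 h at 20 nM, or with etoposide at 20 µM for 1 h, with 100 µM uridine where indicated. Lysates made in LDS buffer and protein-normalized, then run on 4–15% gels and transferred to PVDF. Phospho-proteins blocked in BSA, others in milk; primary antibodies overnight at 4 °C, ECL detection. Loading judged by stain-free total protein.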
(In general: In western blotting, separated proteins are transferred to a membrane and probed.)

For assay [6] the target is unchanged. As to the kind of experiment: Inhibition of DHODH in human ARN8 cells assessed as induction of DNA damage by measuring increase in gammaH2AX level at 20 nM incubated for 24 hrs in presence of 100 uM […], uridine by Western blot analysis. The assay is classed as cell-based. The essentials: as §2
For assay [7] the target is unchanged. Put plainly: Inhibition of DHOH in human ARN8 cells assessed as increase in caspase 3/7 activity at 20 nM incubated for 48 hrs by live cell imaging analysis. The assay is classed as cell-based. The gist of the method:
(§3)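 ARN8 cells seeded at 4×10^3 per well and left 24 h, then given 20 nM compound in medium containing 2 µM caspase-3/7 substrate and 0.3 µM YOYO-3 (0.2% DMSO). Where indicated, 100 µM uridine or 20 µM Z-VAD-FMK was added. Cells imaged every 2 h for 48.5 h in an IncuCyte. Positive-cell counts per mm² normalized to confluence %; mean ± SD of three technical replicates.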

Assay [8] has the same target. As to the kind of experiment: Inhibition of DHOH in human ARN8 cells assessed as increase in YOYO3 positive cells at 20 nM incubated for 48 hrs measured every 2 hrs by YOYO-3 staining based live cell imaging analysis. The gist of the method:
as §3

Assay [9] has the same target. Put plainly: Inhibition of DHOH in human ARN8 cells assessed as increase in YOYO3 positive cells at 20 nM incubated for 48 hrs in presence of 100 uM […], uridine measured every 2 hrs by YOYO-3 staining based live cell imaging analysis. The gist of the method:
as §3

The target is the same in assay [10]. Put plainly: Inhibition of DHODH in human ARN8 cells assessed as increase in p53 level at 20 nM incubated for 24 hrs in presence of pan-caspase inhibitor, Z-VAD-FMK by Western blot analysis. It is filed as cell-based. The gist of the method:
(§4)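 ARN8 cells treated 24 h at 20 nM, with 20 µM Z-VAD-FMK or vehicle added 4.5 h before harvest. Etoposide arm was 20 µM for 1 h alongside Z-VAD-FMK. Lysates normalized for protein and analysed by western blot for p53, p-Ser15 p53, γ-H2AX, H2AX and cleaved PARP (85 kDa) against stain-free total-protein loading.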

For assay [11] the target is unchanged. As to the kind of experiment: Inhibition of […] in human ARN8 cells assessed as increase in Bax protein expression at 20 nM incubated for 24 hrs by Western blot analysis. The assay is classed as cell-based.
For assay [12] the target is unchanged. Put plainly: Inhibition of […] in human ARN8 cells assessed as decrease in Bcl2 protein expression at 20 nM incubated for 24 hrs by Western blot analysis. The assay is classed as cell-based.
For assay [13] the target is unchanged. Put plainly: Inhibition of […] in human ARN8 cells assessed as increase in Bax protein expression at 20 nM incubated for 24 hrs in presence of pan-caspase inhibitor, Z-VAD-FMK by Western blot analysis. The assay is classed as cell-based.
Assay [14] shares this target. As to the kind of experiment: Inhibition of DHODH in human ARN8 cells assessed as induction of DNA damage by measuring increase in p53 phosphorylation at Ser15 at 20 nM incubated for 24 hrs in presence of pan-caspase inhibitor, Z-VAD-FMK by Western blot analysis. The assay is classed as cell-based. The gist of the method:
as §4

Structures are written as SMILES. The source made the active and inactive calls. The calls are words filed in the database; no cut-off is given here.

T1 sequence (Q02127 whole entry): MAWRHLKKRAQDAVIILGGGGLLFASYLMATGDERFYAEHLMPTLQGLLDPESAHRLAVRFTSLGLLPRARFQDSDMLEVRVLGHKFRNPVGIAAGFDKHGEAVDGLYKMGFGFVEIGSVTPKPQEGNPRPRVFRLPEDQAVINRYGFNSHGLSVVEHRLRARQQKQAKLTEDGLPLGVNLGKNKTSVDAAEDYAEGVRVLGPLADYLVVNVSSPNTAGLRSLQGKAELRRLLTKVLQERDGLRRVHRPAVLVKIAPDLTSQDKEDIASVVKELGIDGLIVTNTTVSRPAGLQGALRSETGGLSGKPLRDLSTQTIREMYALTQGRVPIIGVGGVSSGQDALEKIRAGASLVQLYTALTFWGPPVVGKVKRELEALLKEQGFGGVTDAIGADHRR

By IC50 is commonly meant the point on the concentration scale where inhibition reaches its midpoint. For the molecule `O=C(N[C@@H]1CCCc2c1cnn2-c1ccccc1F)c1ncn2c1CCCC2`, the 50% inhibitory concentration (IC50) in assay [1] is below 5 nM. For the same molecule, the inhibition result in [2], in [7], in [8], in assay [10], in assay [11] and in assay [12] was “Active” throughout. Besides, the inhibition entry in [13] and in [14] was “Active” each time. Further, the inhibition result in [3], in assay [5], in assay [6] and in [9] was “inactive” in each case. In assay [4], the outcome was inactive.
